The results in this text go back to ChEMBL document CHEMBL3414485, “Development of cyclic NGR peptides with thioether linkage: structure and dynamics determining deamidation and bioactivity” (J Med Chem, 2015).

Series [1] is described as follows: Chemical stability 0.2M NH4OAc at pH 5.0 at 1 mg/ml at room temperature assessed as ratio of Asn-containing cyclic peptides after 24 hrs by HPLC method. In kind it is physicochemical. Conditions: 0.2 M NH4OAc buffer, read-out: Stability. In outline: (§1)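 Peptide at 1.0 mg/mL (~2 mM). Buffer runs at room temperature: 0.2 M NH4OAc pH 5.0, PBS pH 7.4 or 0.1 M Tris pH 8.1. Medium runs at 37 °C in DMEM GlutaMAX-I with 10% FCS and gentamicin 160 μg/mL. Sampled at 24 and 48 h by analytical RP-HPLC. Asn/isoAsp/Asp ratio taken from peak AUC, species identified by MS and Asp reference peptides.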

The nature of series [2]: Chemical stability 0.2M NH4OAc at pH 5.0 at 1 mg/ml at room temperature assessed as ratio of Asn-containing cyclic peptides after 48 hrs by HPLC method. Particulars: 0.2 M NH4OAc buffer, read-out: Stability. In kind it is physicochemical. Summed up: as §1
Series [3] is described as follows: Chemical stability 0.1M Tris buffer at pH 8.1 at 1 mg/ml at room temperature assessed as ratio of Asn-containing cyclic peptides after 24 hrs by HPLC method. Conditions: read-out: Stability. In kind it is physicochemical. Summed up:
as §1

Series [4] deals with T1, Integrin alpha-V/beta-3 (Homo sapiens) (UniProt P05106+P06756). The series is described as follows: Binding affinity to integrin alphav beta3 receptor assessed as receptor-mediated cell adhesion in human A2058 cells at 10 nM to 1 uM and measured every 20 seconds for 25 hrs at 10 kHz by xCELLigence SP system based method. In outline: (§2)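 A2058 human melanoma cells grown in RPMI 1640 with 10% FCS, 2 mM L-glutamine and penicillin/streptomycin at 37 °C, 5% CO2. Electrodes coated 20 min at 4 °C with peptide (10-fold dilutions in 0.1% gelatin/PBS), dried 5 min. Background read 30 min, then 10^4 cells/well added. Impedance recorded every 20 s for 25 h at 10 kHz, in triplicate. ΔCI at 5, 10 and 25 h, normalized to gelatin-only control (100%).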

Series [5] can be described thus: Chemical stability DMEM cell culture medium at pH 7.3 at 1 mg/ml at 37 degC assessed as ratio of Asn-containing cyclic peptides after 24 hrs by HPLC method. In kind it is physicochemical. Particulars: read-out: Stability. In outline: as §1
The nature of series [6]: Chemical stability 0.1M Tris buffer at pH 8.1 at 1 mg/ml at room temperature assessed as ratio of Asn-containing cyclic peptides after 48 hrs by HPLC method. In kind it is physicochemical. Conditions: read-out: Stability. In outline:
as §1

Series [7] is described as follows: Chemical stability PBS buffer at pH 7.4 at 1 mg/ml at room temperature assessed as ratio of Asn-containing cyclic peptides after 48 hrs by HPLC method. Conditions: read-out: Stability. In kind it is physicochemical. Summed up: as §1
Series [8] is described as follows: Chemical stability PBS buffer at pH 7.4 at 1 mg/ml at room temperature assessed as ratio of Asn-containing cyclic peptides after 24 hrs by HPLC method. In kind it is physicochemical. Conditions: read-out: Stability. Summed up: as §1
A short description of series [9]: Chemical stability DMEM cell culture medium at pH 7.3 at 1 mg/ml at 37 degC assessed as ratio of Asn-containing cyclic peptides after 48 hrs by HPLC method. The series is classed as physicochemical. Conditions: read-out: Stability. In outline:
as §1

For series [10], the target named is T1, Integrin alpha-V/beta-3 (Homo sapiens). The series is described as follows: Binding affinity to integrin alphav beta3 receptor assessed as receptor-mediated cell adhesion in human A2058 cells at 10 nM to 100 nM and measured every 20 seconds for 5 to 25 hrs at 10 kHz by xCELLigence SP system based method. In outline:
as §2

The target is the same in series [11]. The series is described as follows: Binding affinity to integrin alphav beta3 receptor assessed as receptor-mediated cell adhesion in human A2058 cells at 1 uM and measured every 20 seconds for 5 to 25 hrs at 10 kHz by xCELLigence SP system based method. Summed up: as §2
Series [12] has the same target. The series is described as follows: Binding affinity to integrin alphav beta3 receptor assessed as receptor-mediated cell adhesion in human A2058 cells at 10 nM to 1 uM and measured every 20 seconds for >5 hrs at 10 kHz by xCELLigence SP system based method. Summed up: as §2
Series [13] shares this target. The series is described as follows: Binding affinity to integrin alphav beta3 receptor assessed as receptor-mediated cell adhesion in human A2058 cells at 100 nM and measured every 20 seconds for 25 hrs at 10 kHz by xCELLigence SP system based method. Summed up: as §2

The source made the active and inactive calls. The calls are words filed in the database; no cut-off is given here. Where a SMILES comes first, the peptide text is derived from it. Bridges are numbered along the chain shown (N, C = ends).

For the compound `N=C(N)NCCC[C@@H]1NC(=O)CNC(=O)[C@H](CC(N)=O)NC(=O)CCSC[C@@H](C(N)=O)NC1=O`, the remaining at 24 h, 1 mg/ml in [1] was 100%; in series [3], 86%; in series [5], 0%; in series [8], 94%. The remaining at 48 h, 1 mg/ml in series [2] was determined as 99%; in series [6], 73%; in [7], 89%. Further, the outcome in [4] was Active.

Turning to `CC(=O)N[C@H]1CSSC[C@@H](C(N)=O)NC(=O)[C@H](CCCNC(=N)N)NC(=O)CNC(=O)[C@H](CC(N)=O)NC1=O` (Ac-CNGRC-NH2; disulfide 1-5), the remaining at 48 h, 1 mg/ml in series [9] stood at 0%; in series [2] it was 100%; in series [6], 71%; in series [7], 93%. In addition, the outcome in series [10] was Active. Also, the remaining at 24 h, 1 mg/ml was 85% in [3], 46% in [5] and 96% in series [8].

In the case of `N=C(N)NCCC[C@@H]1NC(=O)CNC(=O)[C@H](CC(N)=O)NC(=O)[C@H](CCCCN)NC(=O)CC[C@@H](C(N)=O)NC1=O` (KNGRE-NH2; lactam N-5), the result in series [11] was inactive. Also, the remaining at 48 h, 1 mg/ml in [9] came out at 54%; in series [2], 100%; in [6] it was 100%; in series [7], 100%. Moreover, the outcome in series [10] was Active. Also, the remaining at 24 h, 1 mg/ml in series [5] turned out to be 92%.

For the compound `N=C(N)NCCC[C@@H]1NC(=O)CNC(=O)[C@H](CC(N)=O)NC(=O)CSCCC(C(N)=O)NC1=O` (single isomer, unassigned), the remaining at 24 h, 1 mg/ml in [1] worked out at 100%; in series [3], 66%; in series [5], 0%; in [8], 64%. For the same compound, the remaining at 48 h, 1 mg/ml in series [2] stood at 96%; in series [6], 43%; in series [7] it was 44%. The outcome in series [4] was inactive.

As for `N=C(N)NCCC[C@@H]1NC(=O)CNC(=O)[C@H](CC(N)=O)NC(=O)[C@H](CCCCN)NC(=O)CSC[C@@H](C(N)=O)NC1=O` ({CH2CO}-KNGRC-NH2; thioether N-5), the remaining at 24 h, 1 mg/ml was found to be 100% in series [1], 36% in [3], 0% in [5] and 58% in [8]. Further, the remaining at 48 h, 1 mg/ml in series [2] is 90%; in [6], 15%; in series [7], 43%. Besides, the outcome in series [4] was inactive.

On to `N=C(N)NCCC[C@@H]1NC(=O)CNC(=O)[C@H](CC(N)=O)NC(=O)CSC[C@@H](C(N)=O)NC1=O` ({CH2CO}-NGRC-NH2; thioether N-4), for which the remaining at 24 h, 1 mg/ml is 85% in [1], 19% in series [3], 0% in series [5] and 36% in series [8]. For the same compound, the results for the remaining at 48 h, 1 mg/ml in [2], in [6] and in series [7] were 67%, 13% and 15%, respectively. For the same compound, the outcome in [12] and in [13] was Active.

For the compound `N=C(N)NCCC[C@@H]1NC(=O)CNC(=O)[C@H](CC(N)=O)NC(=O)[C@@H]2CCCN2C(=O)CSC[C@@H](C(N)=O)NC1=O` ({CH2CO}-PNGRC-NH2; thioether N-5), the remaining at 24 h, 1 mg/ml in [1] came out at 100%; in series [3], 67%; in series [8], 86%. For the same compound, the remaining at 48 h, 1 mg/ml in series [2] amounted to 98%; in [6] it was 47%; in series [7] it was 75%. In series [4], the outcome was inactive.
